Data on 28 compounds can be found in ChEMBL document CHEMBL1153390, “Substituted terphenyl compounds as the first class of low molecular weight allosteric inhibitors of the luteinizing hormone receptor” (J Med Chem, 2009).

One may read the IC50 as the point on the concentration scale where inhibition reaches its midpoint. Higher therefore signals lower potency. The term EC50 denotes the midpoint of the concentration-response curve.

Calls of active or inactive are those of the source. The calls are words filed in the database; no cut-off is given here.

Assay [1] deals with T1, Lutropin-choriogonadotropic hormone receptor (Homo sapiens, UniProt P22888). Put plainly: Displacement of [3H]Org43553 from human luteinizing hormone receptor expressed in CHOK1 cells at 10 uM by scintillation spectrometry. In kind it is cell-based. The conditions noted are these: CHO-K1. The gist of the method: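 Membranes (50 µg protein) from CHO-K1 cells stably expressing human LH receptor incubated 90 min at 30 °C with 4.5 nM [3H]Org 43553 and 10 µM compound. Buffer was 25 mM Tris-HCl pH 7.4, 2 mM MgCl2, 0.1% BSA. Nonspecific binding defined with 10 µM Org 43553. Filtration on GF/B, ice-cold washes, scintillation counting. Result given as % displacement of specific binding, n=2, duplicate.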
A general note: In a radioligand displacement assay an active substance lowers the binding of a labelled ligand.

The target in assay [2] is T1, Lutropin-choriogonadotropic hormone receptor. The experiment in a line: Displacement of [3H]Org43553 from human luteinizing hormone receptor expressed in CHOK1 cells assessed as increase in radioligand dissociation at 10 uM by scintillation spectrometry relative to control. In kind it is cell-based. The conditions noted are these: CHO-K1. Put shortly: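 Membranes (50 µg protein) from CHO-K1 cells stably expressing human LH receptor preloaded with 4.5 nM [3H]Org 43553 for 90 min at 30 °C in 25 mM Tris-HCl pH 7.4, 2 mM MgCl2, 0.1% BSA. Dissociation then started with 10 µM Org 43553 ± 10 µM compound in 50% DMSO vehicle. Bound label measured after 30 min by GF/B filtration and scintillation counting. Control set at 100%. n=2, duplicate.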

The target is the same in assay [3]. Put plainly: Antagonist activity at human luteinizing hormone receptor expressed in CHOK1 cells assessed as decrease in recombinant luteinizing hormone activation potency at 10 uM by c-AMP-mediated luciferase assay. In kind it is functional, cell-based. The note with it: CHO-K1. Put shortly:
(§1)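 Cells as for the CRE-luciferase assay (human LH receptor, CHO-K1), stimulated 4 h with ten concentrations of recLH, rec-hCG or Org 43553, with or without 10 µM test compound. Luminescence read-out. Shift is the EC50 ratio with/without compound; 1 nM recLH response set 100%. At least three assays in duplicate.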

For assay [4] the target is unchanged. The experiment in a line: Antagonist activity at human luteinizing hormone receptor expressed in CHOK1 cells assessed as decrease in Org 43553 activation potency at 10 uM by c-AMP-mediated luciferase assay. The conditions noted are these: CHO-K1. The format is functional, cell-based. The gist of the method:
as §1

For assay [5], the target named is T2, Adenosine receptor A1 (Homo sapiens) (UniProt P30542).
T2 sequence (whole entry): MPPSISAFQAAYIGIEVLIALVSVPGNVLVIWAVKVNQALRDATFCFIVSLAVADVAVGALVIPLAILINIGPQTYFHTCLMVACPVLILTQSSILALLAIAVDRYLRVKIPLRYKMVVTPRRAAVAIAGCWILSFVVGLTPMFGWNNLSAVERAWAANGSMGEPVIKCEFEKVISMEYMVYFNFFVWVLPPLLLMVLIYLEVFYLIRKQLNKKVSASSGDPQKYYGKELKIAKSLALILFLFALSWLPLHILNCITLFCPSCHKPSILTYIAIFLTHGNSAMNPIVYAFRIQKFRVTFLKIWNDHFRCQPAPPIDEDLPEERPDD
The experiment in a line: Binding affinity to adenosine A1 receptor.

Assay [6] has as its target Adenosine receptor A2a (Homo sapiens) (UniProt P29274). Put plainly: Binding affinity to adenosine A2A receptor.
For assay [7], the target named is T1, Lutropin-choriogonadotropic hormone receptor. The experiment in a line: Displacement of [3H]Org43553 from human luteinizing hormone receptor expressed in CHOK1 cells. In kind it is cell-based, CHO-K1. The gist of the method:
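CHO-K1 membranes stably expressing human LH receptor, 50 µg protein, in 25 mM Tris-HCl pH 7.4 with 2 mM MgCl2 and 0.1% BSA. Incubated with 4.5 nM [3H]Org 43553 at 30 °C for 90 min, using 10 µM or a range of competitor concentrations. Nonspecific binding defined with 10 µM Org 43553. Read by filtration and scintillation counting; IC50 from nonlinear regression.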

Assay [8] shares this target. The experiment in a line: Displacement of [125I]human chorionic gonadotropin from human luteinizing hormone receptor expressed in CHOK1 cells by gamma counting. In kind it is cell-based. The note with it: CHO-K1.
The target is the same in assay [9]. The experiment in a line: Displacement of [125I]human chorionic gonadotropin from human luteinizing hormone receptor expressed in CHOK1 cells assessed as increase in radioligand dissociation at 10 uM after 4 hrs by infinite dilution method. In kind it is cell-based. The conditions noted are these: CHO-K1. The gist of the method:
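CHO-K1 membranes expressing human LH receptor, prelabelled with 125I-hCG. Dissociation was started by infinite dilution in the presence of 10 µM compound, and bound radioligand was measured after 4 h. t=0 binding set 0% dissociation, nonspecific 100%. At least two assays in triplicate.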

Assay [10] has the same target. Put plainly: Antagonist activity at human luteinizing hormone receptor expressed in CHOK1 cells assessed as decrease in recombinant human chorionic gonadotropin activation potency at 10 uM by c-AMP-mediated luciferase assay. The format is functional, cell-based. The note with it: CHO-K1. Put shortly: as §1
For assay [11] the target is unchanged. The experiment in a line: Agonist activity at human luteinizing hormone receptor expressed in CHOK1 cells assessed as c-AMP-mediated luciferase production at 10 uM. The note with it: CHO-K1. In kind it is functional, cell-based.
The target is the same in assay [12]. The experiment in a line: Agonist activity at human luteinizing hormone receptor expressed in CHOK1 cells assessed as c-AMP-mediated luciferase production. The format is functional, cell-based, CHO-K1. Put shortly:
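CHO-K1 cells stably expressing human LH receptor and CRE-luciferase, 7.5 × 10^5 cells/mL in DMEM/F12 with insulin and apo-transferrin. Stimulated 4 h, then luciferase read by luminescence. Basal activity set 0%; 1 nM recLH set 100%. Means of at least three assays in duplicate.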

For assay [13], the target named is T3, Adenosine receptor A3 (Homo sapiens) (UniProt P0DMS8).
T3 sequence (whole entry): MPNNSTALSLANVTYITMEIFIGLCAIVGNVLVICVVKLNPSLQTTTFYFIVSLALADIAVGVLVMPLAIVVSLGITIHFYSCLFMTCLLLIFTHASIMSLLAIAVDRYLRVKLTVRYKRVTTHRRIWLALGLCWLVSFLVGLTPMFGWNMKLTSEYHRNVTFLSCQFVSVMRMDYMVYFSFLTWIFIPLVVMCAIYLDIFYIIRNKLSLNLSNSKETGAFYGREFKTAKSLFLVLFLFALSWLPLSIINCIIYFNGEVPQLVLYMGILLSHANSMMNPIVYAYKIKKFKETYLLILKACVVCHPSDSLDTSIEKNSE
Put plainly: Activity at adenosine A3 receptor assessed as allosteric modulation.

T1 sequence (P22888 whole entry): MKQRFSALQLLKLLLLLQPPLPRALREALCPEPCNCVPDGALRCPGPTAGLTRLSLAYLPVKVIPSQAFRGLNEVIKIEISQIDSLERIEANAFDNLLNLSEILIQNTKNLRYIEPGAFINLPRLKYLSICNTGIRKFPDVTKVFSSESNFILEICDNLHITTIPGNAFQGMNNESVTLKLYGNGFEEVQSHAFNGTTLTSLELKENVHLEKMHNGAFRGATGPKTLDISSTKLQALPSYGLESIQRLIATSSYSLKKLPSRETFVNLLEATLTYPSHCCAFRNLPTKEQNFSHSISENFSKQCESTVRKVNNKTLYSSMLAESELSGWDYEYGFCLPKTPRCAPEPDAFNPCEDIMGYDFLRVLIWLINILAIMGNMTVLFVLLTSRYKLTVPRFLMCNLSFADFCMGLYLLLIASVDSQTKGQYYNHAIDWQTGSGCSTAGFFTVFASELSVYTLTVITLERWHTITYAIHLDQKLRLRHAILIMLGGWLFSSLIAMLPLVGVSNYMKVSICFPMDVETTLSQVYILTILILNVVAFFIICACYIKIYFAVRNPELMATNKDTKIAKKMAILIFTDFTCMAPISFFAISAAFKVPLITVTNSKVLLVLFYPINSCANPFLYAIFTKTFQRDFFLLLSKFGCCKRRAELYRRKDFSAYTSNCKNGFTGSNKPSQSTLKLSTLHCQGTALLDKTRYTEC
Sequence of Adenosine receptor A2a (Homo sapiens) (P29274 whole entry): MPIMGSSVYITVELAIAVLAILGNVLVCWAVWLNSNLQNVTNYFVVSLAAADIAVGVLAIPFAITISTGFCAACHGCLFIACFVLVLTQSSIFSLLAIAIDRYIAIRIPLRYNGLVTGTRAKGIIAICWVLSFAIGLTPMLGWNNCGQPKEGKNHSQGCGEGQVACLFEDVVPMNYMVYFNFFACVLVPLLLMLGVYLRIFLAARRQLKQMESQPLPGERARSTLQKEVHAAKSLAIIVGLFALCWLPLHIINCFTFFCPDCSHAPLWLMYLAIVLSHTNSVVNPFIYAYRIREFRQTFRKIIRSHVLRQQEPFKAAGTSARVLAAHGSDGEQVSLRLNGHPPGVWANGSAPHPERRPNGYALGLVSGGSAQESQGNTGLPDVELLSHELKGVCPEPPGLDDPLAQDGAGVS

Consider `O=C(NC1CCCC1)Oc1cc(-c2ccccc2)cc(-c2ccc(Cl)c(Cl)c2)c1`, for which the Activity in assay [1] turned out to be 69%; in assay [2], 64%.

Consider `O=C(Oc1cc(-c2ccccc2)cc(-c2ccccc2)c1)C1CCCC1`, for which the Activity was found to be 9% in assay [1] and 41% in assay [2].

`COc1ccc(NC(=O)Oc2cc(-c3ccccc3)cc(-c3ccccc3)c2)cc1`: the Activity was found to be 58% in [1] and 35% in assay [2].

As for `Cc1ccc(-c2cc(OC(=O)NC3CCCC3)cc(-c3ccccc3)c2)cc1`, the Activity in [1] amounted to 72%; in assay [2] it was 102%. Besides, the result in assay [3] and in assay [4] was Active.

As for `O=C(NC1CCCC1)Oc1cc(-c2ccccc2)cc(-c2ccc(Cl)cc2)c1`, the Activity was 77% in assay [1] and 71% in assay [2].

On to `Nc1cc(-c2ccccc2)cc(-c2ccccc2)c1`, for which the Activity in assay [1] was found to be 9%; in assay [2], 42%.

With `COc1ccc(-c2cc(OC(=O)NC3CCCC3)cc(-c3ccccc3)c2)cc1`, the Activity in [1] was determined as 67%; in assay [2] it was 83%.

With `O=C(Nc1cc(-c2ccccc2)cc(-c2ccccc2)c1)NC1CCCC1`, the Activity in assay [1] was 49%; in [2] it was 70%.

For `CCCNC(=O)Oc1cc(-c2ccccc2)cc(-c2ccccc2)c1`, the Activity in assay [1] is 47%; in assay [2] it was 72%.

Consider `O=C(NC1CCCCC1)Oc1cc(-c2ccccc2)cc(-c2ccccc2)c1`, for which the Activity in assay [1] amounted to 83%; in assay [2], 51%.

On to `c1ccc(Cn2cnc3c(-c4ccccc4)cc(-c4ccccc4)nc32)cc1`, for which the Activity in assay [2] was 16%.

Take `CC(C)(C)NC(=O)Oc1cc(-c2ccccc2)cc(-c2ccccc2)c1`: the Activity in [1] turned out to be 68%; in assay [2], 82%.

As for `Oc1cc(-c2ccccc2)cc(-c2ccccc2)c1`, the Activity in [1] is -2%; in assay [2], 27%.

Regarding `O=C(Nc1cc(-c2ccccc2)cc(-c2ccccc2)c1)C1CCCC1`, the Activity was found to be 30% in [1] and 56% in [2].

As for `Cc1ccc(-c2cc(OC(=O)NC3CCCC3)cc(-c3ccc(C)cc3)c2)cc1`, the Activity in [1] stood at 62%; in assay [2], 59%.

Regarding `COc1ccc(C(=O)Nc2nc(-c3ccccc3)cc(-c3ccccc3)n2)cc1`, the Activity in assay [2] is 42%.

As to `O=C(Nc1ccccc1)Oc1cc(-c2ccccc2)cc(-c2ccccc2)c1`, the outcome in assay [5] and in assay [6] was inactive. Besides, the figures for the Activity in assay [1] and in [2] were 28% and 79%, respectively.

Turning to `COc1ccc(-c2cc(OC(=O)NC3CCCC3)cc(-c3ccc(OC)cc3)c2)cc1`, the Activity in [1] is 17%; in assay [2], 31%.

Turning to `CCNC(=O)Oc1cc(-c2ccccc2)cc(-c2ccccc2)c1`, the Activity in assay [1] is -1%; in assay [2] it was 61%.

`CCCCNC(=O)Oc1cc(-c2ccccc2)cc(-c2ccccc2)c1`: the Activity came to 61% in [1] and 65% in assay [2].

`CC(C)NC(=O)Oc1cc(-c2ccccc2)cc(-c2ccccc2)c1`: the Activity was 14% in [1] and 55% in assay [2].

Turning to `O=C(NC1CCCC1)Oc1cc(-c2ccc(Cl)cc2)cc(-c2ccc(Cl)cc2)c1`, the Activity in assay [1] is 55%.

For the compound `O=C(NC1CCCC1)Oc1cc(-c2ccccc2)cc(-c2ccccc2)c1`, the Activity in [1] was 91%; in assay [2], 88%; in assay [7] (CHO-K1) it was “Dose-dependent effect”; in assay [11], 31%. Also, the half-inhibitory concentration (IC50) in assay [7] stood at 2300 nM. Also, the outcome in assay [8] and in [13] was inactive. The result in [9] was Active. The fold change (FC) was 3 in [3], 3 in [10] and 2 in assay [4]. Further, the EC50 in assay [12] was found to be 1600 nM.

With `O=C(NC1CCCC1)Oc1cccc(-c2ccccc2)c1`, the figures for the Activity in assay [1] and in [2] were 81% and 75%, respectively. Moreover, the outcome in assay [3], in assay [10] and in assay [4] was Active.

On to `N#Cc1c(N)cc(-c2ccccc2)cc1-c1cccs1`, for which, in assay [2], the Activity amounted to 29%.

As for `O=C(NC1CCCC1)Oc1cc(-c2ccc(Cl)c(Cl)c2)cc(-c2ccc(Cl)c(Cl)c2)c1`, in assay [1], the Activity worked out at 7%.

For `O=C(Nc1ccc(Cl)cc1)Oc1cc(-c2ccccc2)cc(-c2ccccc2)c1`, the Activity is 9% in assay [1] and 19% in assay [2].

Take `CCCCCNC(=O)Oc1cc(-c2ccccc2)cc(-c2ccccc2)c1`: the Activity in assay [1] was determined as 30%; in assay [2] it was 80%.
